{"source": "ChEMBL document CHEMBL1250448", "about": "“Inhibitor hijacking of Akt activation” (Nat Chem Biol, 2009)", "data": [{"target": "T1, Tyrosine-protein kinase receptor TYRO3 (Homo sapiens) (UniProt Q06418)", "T1 sequence (whole entry)": "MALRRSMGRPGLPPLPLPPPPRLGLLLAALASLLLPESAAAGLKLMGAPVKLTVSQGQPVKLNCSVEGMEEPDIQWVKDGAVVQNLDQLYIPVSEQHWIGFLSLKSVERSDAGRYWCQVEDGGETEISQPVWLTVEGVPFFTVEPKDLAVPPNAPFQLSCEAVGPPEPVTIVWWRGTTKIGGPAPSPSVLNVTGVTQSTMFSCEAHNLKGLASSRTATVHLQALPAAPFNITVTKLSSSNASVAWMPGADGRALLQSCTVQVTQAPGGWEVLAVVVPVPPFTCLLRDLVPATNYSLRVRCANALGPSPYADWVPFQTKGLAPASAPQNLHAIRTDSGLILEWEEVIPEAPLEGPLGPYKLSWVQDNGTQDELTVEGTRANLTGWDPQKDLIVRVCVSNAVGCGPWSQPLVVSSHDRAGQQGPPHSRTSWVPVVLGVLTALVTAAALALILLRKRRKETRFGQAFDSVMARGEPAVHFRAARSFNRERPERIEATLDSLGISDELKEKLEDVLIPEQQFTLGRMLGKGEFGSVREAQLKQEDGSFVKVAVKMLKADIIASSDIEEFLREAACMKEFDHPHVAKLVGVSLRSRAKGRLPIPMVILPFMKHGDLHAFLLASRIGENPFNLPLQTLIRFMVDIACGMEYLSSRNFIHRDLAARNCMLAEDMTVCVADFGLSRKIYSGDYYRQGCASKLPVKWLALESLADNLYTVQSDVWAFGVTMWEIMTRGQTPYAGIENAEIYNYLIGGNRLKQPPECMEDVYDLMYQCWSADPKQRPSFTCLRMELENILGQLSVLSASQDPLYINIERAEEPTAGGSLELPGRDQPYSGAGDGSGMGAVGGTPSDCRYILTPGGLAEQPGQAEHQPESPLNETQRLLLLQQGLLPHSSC", "test": "Inhibition of TYRO3 at 1 uM in presence of 10 uM ATP by Select Screen kinase assay relative to untreated control", "summary_of_the_method": "(§1)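 Commercial SelectScreen profiling panel of 220 purified kinases. Each kinase was tested at a single inhibitor concentration of 1 μM, and activity was expressed as percent inhibition.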", "units": {"inhibition": "%"}, "values": [{"smiles": "COc1ccccc1N1CCN(c2ncnc3[nH]nc(Br)c23)CC1", "inhibition": 37}, {"smiles": "O=C(NCCCNc1nc(Nc2cccc(NC(=O)N3CCCC3)c2)ncc1I)c1cccs1", "inhibition": 42}, {"smiles": "Cc1n[nH]c2ccc(-c3cncc(OC[C@@H](N)Cc4c[nH]c5ccccc45)c3)cc12", "inhibition": 14}]}, {"target": "T2, Ephrin type-A receptor 1 (Homo sapiens) (UniProt P21709)", "T2 sequence (whole entry)": "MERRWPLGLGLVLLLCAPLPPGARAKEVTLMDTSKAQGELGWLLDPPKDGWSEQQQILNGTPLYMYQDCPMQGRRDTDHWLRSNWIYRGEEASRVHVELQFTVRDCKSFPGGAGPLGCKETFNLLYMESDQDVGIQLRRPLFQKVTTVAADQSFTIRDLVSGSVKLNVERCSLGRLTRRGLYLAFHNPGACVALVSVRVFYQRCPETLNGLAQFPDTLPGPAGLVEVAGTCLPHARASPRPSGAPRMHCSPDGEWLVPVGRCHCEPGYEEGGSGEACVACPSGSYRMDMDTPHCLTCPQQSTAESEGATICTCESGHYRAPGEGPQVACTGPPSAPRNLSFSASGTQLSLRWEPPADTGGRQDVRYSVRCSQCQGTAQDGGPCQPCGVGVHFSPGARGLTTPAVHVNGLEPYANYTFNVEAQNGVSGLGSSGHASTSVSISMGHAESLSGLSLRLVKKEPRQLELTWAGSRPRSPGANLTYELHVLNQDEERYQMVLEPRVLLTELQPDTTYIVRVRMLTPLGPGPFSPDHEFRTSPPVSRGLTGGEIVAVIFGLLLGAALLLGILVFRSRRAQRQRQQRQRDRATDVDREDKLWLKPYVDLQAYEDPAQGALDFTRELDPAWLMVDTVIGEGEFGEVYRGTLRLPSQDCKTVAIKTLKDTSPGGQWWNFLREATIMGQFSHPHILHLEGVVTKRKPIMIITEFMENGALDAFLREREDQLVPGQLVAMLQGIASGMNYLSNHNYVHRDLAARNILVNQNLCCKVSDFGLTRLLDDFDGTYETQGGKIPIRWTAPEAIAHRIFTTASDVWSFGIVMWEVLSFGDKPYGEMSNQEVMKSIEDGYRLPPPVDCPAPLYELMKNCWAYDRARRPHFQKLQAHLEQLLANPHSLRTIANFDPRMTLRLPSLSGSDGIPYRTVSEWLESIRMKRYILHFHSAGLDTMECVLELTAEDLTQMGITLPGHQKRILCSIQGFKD", "test": "Inhibition of EPHA1 at 1 uM in presence of 10 uM ATP by Select Screen kinase assay relative to untreated control", "summary_of_the_method": "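Single-point screen at 1 μM against a panel of 220 purified kinases, run by Invitrogen staff as a SelectScreen profiling service. Read-out is percent inhibition of kinase activity.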", "units": {"inhibition": "%"}, "values": [{"smiles": "COc1ccccc1N1CCN(c2ncnc3[nH]nc(Br)c23)CC1", "inhibition": 13}, {"smiles": "O=C(NCCCNc1nc(Nc2cccc(NC(=O)N3CCCC3)c2)ncc1I)c1cccs1", "inhibition": 13}, {"smiles": "Cc1n[nH]c2ccc(-c3cncc(OC[C@@H](N)Cc4c[nH]c5ccccc45)c3)cc12", "inhibition": -1}]}, {"target": "T3, Dual specificity mitogen-activated protein kinase kinase 6 (Homo sapiens) (UniProt P52564)", "T3 sequence (whole entry)": "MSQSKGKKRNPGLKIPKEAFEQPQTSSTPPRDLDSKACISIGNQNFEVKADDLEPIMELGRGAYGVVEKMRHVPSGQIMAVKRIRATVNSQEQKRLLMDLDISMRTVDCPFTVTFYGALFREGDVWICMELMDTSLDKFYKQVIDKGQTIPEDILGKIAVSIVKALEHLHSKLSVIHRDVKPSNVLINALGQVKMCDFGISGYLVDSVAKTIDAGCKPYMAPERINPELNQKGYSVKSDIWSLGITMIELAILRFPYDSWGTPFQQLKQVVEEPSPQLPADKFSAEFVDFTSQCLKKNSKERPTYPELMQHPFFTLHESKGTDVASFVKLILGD", "test": "Inhibition of MAP2K6 at 1 uM in presence of 100 uM ATP by Select Screen kinase assay relative to untreated control", "summary_of_the_method": "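Single-concentration profiling at 1 μM against a panel of 220 purified kinases, run as an outsourced SelectScreen kinase profiling service. Activity is expressed as percent inhibition.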", "units": {"inhibition": "%"}, "values": [{"smiles": "COc1ccccc1N1CCN(c2ncnc3[nH]nc(Br)c23)CC1", "inhibition": 11}, {"smiles": "O=C(NCCCNc1nc(Nc2cccc(NC(=O)N3CCCC3)c2)ncc1I)c1cccs1", "inhibition": 25}, {"smiles": "Cc1n[nH]c2ccc(-c3cncc(OC[C@@H](N)Cc4c[nH]c5ccccc45)c3)cc12", "inhibition": 40}]}, {"target": "Platelet-derived growth factor receptor alpha (Homo sapiens) (UniProt P16234)", "sequence (P16234 whole entry)": "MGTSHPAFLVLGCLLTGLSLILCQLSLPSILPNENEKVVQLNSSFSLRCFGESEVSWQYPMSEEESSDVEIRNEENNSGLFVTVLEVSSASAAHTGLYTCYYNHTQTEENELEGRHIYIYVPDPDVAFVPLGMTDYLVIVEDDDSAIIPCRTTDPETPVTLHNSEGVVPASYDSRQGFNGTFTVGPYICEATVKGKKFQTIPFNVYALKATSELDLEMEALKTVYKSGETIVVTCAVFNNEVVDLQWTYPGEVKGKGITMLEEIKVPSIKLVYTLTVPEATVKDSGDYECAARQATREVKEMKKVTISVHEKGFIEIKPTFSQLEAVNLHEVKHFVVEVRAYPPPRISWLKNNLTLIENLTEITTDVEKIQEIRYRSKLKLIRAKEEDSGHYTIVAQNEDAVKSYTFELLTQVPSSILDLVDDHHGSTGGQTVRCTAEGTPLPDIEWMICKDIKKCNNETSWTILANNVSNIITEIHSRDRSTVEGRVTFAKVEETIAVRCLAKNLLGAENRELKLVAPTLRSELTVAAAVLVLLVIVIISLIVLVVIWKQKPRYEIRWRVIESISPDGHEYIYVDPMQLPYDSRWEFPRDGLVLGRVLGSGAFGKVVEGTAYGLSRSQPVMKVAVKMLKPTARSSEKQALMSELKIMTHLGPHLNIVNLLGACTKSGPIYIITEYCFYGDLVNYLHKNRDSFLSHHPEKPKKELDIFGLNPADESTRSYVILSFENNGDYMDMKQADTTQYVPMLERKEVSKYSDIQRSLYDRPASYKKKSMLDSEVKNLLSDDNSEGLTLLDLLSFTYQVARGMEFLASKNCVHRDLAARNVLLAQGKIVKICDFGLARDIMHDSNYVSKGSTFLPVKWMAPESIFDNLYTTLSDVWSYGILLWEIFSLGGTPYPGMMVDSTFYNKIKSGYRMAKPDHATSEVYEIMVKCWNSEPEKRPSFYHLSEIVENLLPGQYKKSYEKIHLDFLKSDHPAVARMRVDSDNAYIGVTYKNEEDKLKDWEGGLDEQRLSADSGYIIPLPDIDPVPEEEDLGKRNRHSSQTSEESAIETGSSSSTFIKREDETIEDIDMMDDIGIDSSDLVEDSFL", "test": "Inhibition of PDGFRalpha at 1 uM in presence of 100 uM ATP by Select Screen kinase assay relative to untreated control", "summary_of_the_method": "as §1", "units": {"inhibition": "%"}, "values": [{"smiles": "COc1ccccc1N1CCN(c2ncnc3[nH]nc(Br)c23)CC1", "inhibition": 3}, {"smiles": "O=C(NCCCNc1nc(Nc2cccc(NC(=O)N3CCCC3)c2)ncc1I)c1cccs1", "inhibition": 93}, {"smiles": "Cc1n[nH]c2ccc(-c3cncc(OC[C@@H](N)Cc4c[nH]c5ccccc45)c3)cc12", "inhibition": 1}]}]}
